Calls of active or inactive are those of the source. The calls are words filed in the database; no cut-off is given here.
Legend:
A-431 = assay: Antiproliferative activity against human A431 cells incubated for 72 hrs by MTT assay; format: functional, cell-based; conditions: A-431, 72 h
[1] = molecular target: Epidermal growth factor receptor (Homo sapiens, UniProt P00533, L858R/T790M); assay: Inhibition of EGFR L858R/T790M (unknown origin) by mobility shift assay
NCI-H1975 = assay: Antiproliferative activity against human NCI-H1975 cells incubated for 72 hrs by MTT assay; format: functional, cell-based; conditions: NCI-H1975, 72 h
Histone deacetylase 1 = Histone deacetylase 1 (Homo sapiens, UniProt Q13547); assay: Inhibition of HDAC1 (unknown origin)
[2] = molecular target: Receptor tyrosine-protein kinase erbB-2 (Homo sapiens, UniProt P04626); assay: Inhibition of HER2 (unknown origin) by mobility shift assay
Method in brief: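 In vitro kinase activity was measured by mobility shift assay, run by a contract provider.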

L02 = assay: cytotoxicity against human HL-7702 cells assessed as reduction of cell viability incubated for 72 hrs by MTT assay; format: ADME, cell-based; conditions: L02, 72 h
A549 = assay: Antiproliferative activity against human A549 cells incubated for 72 hrs by MTT assay; format: functional, cell-based; conditions: A549, 72 h
FHC = assay: Cytotoxicity against human FHC cells assessed as reduction of cell viability incubated for 72 hrs by MTT assay; format: ADME, cell-based
[3] = molecular target: Epidermal growth factor receptor (Homo sapiens, UniProt P00533, L858R); assay: Inhibition of EGFR L858R (unknown origin) by mobility shift assay
[4] = molecular target: T1, Epidermal growth factor receptor (Homo sapiens, UniProt P00533); assay: Inhibition of EGFR (unknown origin) by mobility shift assay
SK-BR-3 = assay: Antiproliferation activity against human SK-BR-3 cells incubated for 72 hrs by MTT assay; format: functional, cell-based; conditions: SK-BR-3, 72 h
Method in brief: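 MTT assay. About 0.5–1 × 10⁴ cells/well were pre-incubated 12 h at 37 °C in 5% CO₂, then exposed to a concentration series of compound for 72 h. Formazan was dissolved in DMSO and absorbance read at 490 nm. Three wells per condition, three independent experiments. IC50 is the mean ± SD from the dose-response curves.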

NCI-H838 = assay: Antiproliferation activity against human NCI-H838 cells incubated for 72 hrs by MTT assay; format: functional, cell-based; conditions: NCI-H838, 72 h
[5] = molecular target: Histone deacetylase (Homo sapiens) (UniProt Q13547+O15379+Q9UBN7+Q92769+Q9UQL6+Q8WUI4+Q9BY41+Q96DB2+P56524+Q9UKV0+Q969S8); assay: Inhibition of HDAC in human NCI-H1975 cells assessed as increase in histone H3 acetylation at 2.5 uM after 1 to 12 hrs by Western blot analysis; format: cell-based; conditions: time lower 1.0 hrs, time upper […]
[6] = molecular target: T1, Epidermal growth factor receptor; assay: Inhibition of EGFR in human NCI-H1975 cells assessed as reduction in EGFR phosphorylation at Tyr-1068 residues at 1 uM after 48 hrs by Western blot analysis; format: cell-based
Method in brief: (§1)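 Cells were treated with compound for 48 h and lysed on ice for 30 min in RIPA buffer with protease and phosphatase inhibitors. Lysates were cleared at 14000 g, 4 °C, and protein quantified by BCA. Samples were boiled in loading buffer, run on 10–12% SDS-PAGE and transferred to PVDF. Membranes were blocked 2 h, incubated in primary antibody overnight at 4 °C, then in secondary antibody 2 h at room temperature.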

[7] = molecular target: T1, Epidermal growth factor receptor; assay: Inhibition of EGFR in human NCI-H1975 cells assessed as reduction in EGFR phosphorylation at Tyr-1173 residues at 1 uM after 48 hrs by Western blot analysis; format: cell-based; method in brief: as §1

T1 sequence (P00533 whole entry): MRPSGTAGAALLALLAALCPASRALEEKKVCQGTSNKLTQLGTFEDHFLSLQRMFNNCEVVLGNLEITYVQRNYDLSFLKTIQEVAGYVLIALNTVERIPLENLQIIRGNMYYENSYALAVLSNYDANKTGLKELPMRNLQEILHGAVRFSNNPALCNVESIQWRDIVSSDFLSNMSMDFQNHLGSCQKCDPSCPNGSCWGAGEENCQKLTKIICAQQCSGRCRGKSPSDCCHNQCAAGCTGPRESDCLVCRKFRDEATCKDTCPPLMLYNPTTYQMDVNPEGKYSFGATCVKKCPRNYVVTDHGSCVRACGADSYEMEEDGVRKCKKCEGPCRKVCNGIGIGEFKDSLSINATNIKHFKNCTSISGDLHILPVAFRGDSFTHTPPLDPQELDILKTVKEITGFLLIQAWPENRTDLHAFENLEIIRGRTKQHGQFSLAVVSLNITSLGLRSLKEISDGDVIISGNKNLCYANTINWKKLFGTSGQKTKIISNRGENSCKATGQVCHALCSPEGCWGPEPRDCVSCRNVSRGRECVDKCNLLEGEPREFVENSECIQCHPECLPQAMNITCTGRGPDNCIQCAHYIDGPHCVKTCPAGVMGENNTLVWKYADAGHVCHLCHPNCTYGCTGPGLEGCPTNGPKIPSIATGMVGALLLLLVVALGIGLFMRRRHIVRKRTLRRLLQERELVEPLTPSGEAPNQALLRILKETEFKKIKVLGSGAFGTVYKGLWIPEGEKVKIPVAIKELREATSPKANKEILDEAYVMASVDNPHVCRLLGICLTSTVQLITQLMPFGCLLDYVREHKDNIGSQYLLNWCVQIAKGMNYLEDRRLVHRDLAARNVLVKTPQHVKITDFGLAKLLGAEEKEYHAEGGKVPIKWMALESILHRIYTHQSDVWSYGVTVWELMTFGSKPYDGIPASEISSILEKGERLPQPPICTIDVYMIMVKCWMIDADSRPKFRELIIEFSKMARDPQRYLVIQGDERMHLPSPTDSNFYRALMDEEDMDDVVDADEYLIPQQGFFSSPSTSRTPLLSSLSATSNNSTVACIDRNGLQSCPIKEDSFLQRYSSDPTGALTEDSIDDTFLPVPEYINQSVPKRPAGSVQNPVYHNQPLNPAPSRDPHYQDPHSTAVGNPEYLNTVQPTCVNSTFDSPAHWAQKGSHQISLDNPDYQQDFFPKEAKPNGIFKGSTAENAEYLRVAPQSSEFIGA
Chain of Epidermal growth factor receptor (Homo sapiens, UniProt P00533, L858R) (P00533 25-1210 L858R limits assumed): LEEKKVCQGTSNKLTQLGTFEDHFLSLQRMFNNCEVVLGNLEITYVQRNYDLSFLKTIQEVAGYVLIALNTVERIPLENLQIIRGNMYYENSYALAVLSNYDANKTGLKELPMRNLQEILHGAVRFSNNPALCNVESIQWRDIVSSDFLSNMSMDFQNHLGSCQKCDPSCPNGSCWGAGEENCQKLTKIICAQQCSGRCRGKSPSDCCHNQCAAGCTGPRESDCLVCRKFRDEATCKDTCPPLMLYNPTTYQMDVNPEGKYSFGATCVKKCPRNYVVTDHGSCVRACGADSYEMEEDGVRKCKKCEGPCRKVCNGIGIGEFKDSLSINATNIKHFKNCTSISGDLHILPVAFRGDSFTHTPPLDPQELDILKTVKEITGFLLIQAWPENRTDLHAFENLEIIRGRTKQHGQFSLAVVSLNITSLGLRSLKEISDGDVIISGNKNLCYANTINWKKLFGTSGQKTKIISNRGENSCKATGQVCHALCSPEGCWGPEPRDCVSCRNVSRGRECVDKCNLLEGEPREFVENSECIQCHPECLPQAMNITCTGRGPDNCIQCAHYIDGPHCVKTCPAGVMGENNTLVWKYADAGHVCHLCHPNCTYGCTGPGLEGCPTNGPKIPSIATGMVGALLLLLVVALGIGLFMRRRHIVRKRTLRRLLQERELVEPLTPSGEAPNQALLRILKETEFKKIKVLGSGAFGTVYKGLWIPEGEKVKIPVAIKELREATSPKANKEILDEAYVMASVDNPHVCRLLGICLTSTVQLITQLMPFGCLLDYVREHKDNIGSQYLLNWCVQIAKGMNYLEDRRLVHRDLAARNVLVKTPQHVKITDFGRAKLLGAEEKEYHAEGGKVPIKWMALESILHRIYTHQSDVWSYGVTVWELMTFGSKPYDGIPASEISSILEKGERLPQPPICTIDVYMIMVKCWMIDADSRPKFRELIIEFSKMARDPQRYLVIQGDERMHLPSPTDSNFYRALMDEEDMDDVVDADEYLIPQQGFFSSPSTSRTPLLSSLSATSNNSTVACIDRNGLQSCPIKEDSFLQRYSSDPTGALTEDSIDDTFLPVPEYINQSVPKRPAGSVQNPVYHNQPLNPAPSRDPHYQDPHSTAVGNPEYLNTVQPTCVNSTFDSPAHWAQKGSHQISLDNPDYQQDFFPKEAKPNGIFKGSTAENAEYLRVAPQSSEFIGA
Chain of Histone deacetylase 1 (Q13547 whole entry): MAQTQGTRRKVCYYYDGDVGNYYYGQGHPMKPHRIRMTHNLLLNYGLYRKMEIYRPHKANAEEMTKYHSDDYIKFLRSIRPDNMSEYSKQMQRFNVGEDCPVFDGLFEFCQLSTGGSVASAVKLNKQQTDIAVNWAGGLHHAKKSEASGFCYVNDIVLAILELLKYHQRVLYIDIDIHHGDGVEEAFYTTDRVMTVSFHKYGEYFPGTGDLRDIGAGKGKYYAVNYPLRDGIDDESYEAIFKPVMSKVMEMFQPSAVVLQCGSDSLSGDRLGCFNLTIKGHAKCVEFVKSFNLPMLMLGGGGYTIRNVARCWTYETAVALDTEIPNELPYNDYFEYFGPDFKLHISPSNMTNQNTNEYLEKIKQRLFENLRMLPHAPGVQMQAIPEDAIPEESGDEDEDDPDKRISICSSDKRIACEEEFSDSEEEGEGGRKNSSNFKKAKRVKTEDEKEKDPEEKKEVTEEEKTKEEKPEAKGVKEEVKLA
Chain of Receptor tyrosine-protein kinase erbB-2 (P04626 whole entry): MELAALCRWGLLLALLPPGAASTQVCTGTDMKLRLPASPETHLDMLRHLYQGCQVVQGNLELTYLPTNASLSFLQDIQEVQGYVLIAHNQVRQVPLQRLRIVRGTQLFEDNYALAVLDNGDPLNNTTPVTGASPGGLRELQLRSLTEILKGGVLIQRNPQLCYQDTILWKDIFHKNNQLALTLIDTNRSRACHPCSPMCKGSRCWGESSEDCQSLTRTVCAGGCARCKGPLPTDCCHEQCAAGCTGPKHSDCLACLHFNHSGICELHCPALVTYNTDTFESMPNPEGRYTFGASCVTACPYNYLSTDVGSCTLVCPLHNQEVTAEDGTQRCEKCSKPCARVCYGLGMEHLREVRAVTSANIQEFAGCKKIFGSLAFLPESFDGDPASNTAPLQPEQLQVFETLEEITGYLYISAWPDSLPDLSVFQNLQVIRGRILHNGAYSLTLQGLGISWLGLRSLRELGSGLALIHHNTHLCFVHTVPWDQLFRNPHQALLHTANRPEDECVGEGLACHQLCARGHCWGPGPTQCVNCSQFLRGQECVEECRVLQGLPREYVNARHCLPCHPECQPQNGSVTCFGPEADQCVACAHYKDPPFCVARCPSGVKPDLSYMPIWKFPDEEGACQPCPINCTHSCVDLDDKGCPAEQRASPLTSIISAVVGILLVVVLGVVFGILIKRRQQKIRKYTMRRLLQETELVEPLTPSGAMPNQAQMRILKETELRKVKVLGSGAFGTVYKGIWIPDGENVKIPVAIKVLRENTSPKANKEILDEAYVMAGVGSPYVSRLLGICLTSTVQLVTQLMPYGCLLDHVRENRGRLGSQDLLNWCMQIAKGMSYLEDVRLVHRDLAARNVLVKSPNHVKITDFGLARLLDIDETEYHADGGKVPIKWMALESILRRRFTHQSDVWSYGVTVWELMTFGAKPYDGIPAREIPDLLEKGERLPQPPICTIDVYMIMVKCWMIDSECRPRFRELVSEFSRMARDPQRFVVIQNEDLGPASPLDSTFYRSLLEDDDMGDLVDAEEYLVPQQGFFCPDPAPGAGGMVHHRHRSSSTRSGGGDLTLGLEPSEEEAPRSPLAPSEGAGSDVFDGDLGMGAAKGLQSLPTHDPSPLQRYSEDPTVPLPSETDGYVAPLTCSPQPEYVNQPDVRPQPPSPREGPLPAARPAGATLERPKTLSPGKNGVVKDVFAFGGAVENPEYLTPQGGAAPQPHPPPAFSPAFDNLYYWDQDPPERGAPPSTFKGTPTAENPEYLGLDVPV

Compound | IC50 (A-431) [nM] | IC50 [1] [nM] | IC50 (NCI-H1975) [nM] | IC50 (Histone deacetylase 1) [nM] | IC50 [2] [nM] | IC50 (L02) [nM] | IC50 (A549) [nM] | IC50 (FHC) [nM] | IC50 [3] [nM] | IC50 [4] [nM] | IC50 (SK-BR-3) [nM] | IC50 (NCI-H838) [nM] | inhibition [5] | inhibition [6] | inhibition [7]
C=CC(=O)Nc1cc2c(Nc3ccc(F)c(Cl)c3)ncnc2cc1OCc1cn(CCC(=O)NO)nn1 | 22000 | 2.3 | 4450 | 93 | 5.4 | > 25000 | > 50000 | > 25000 | 1.1 | 0.33 | > 50000 | > 50000 |  |  | 
C=CC(=O)Nc1cc2c(Nc3ccc(OCc4cccc(F)c4)c(Cl)c3)ncnc2cc1OCc1cn(CCCC(=O)NO)nn1 | 19900 | 15 | 12000 | > 1000 | 3.7 | > 25000 | > 50000 | > 25000 | 2.9 | 1.8 | 20200 | > 50000 |  |  | 
C=CC(=O)Nc1cc2c(Nc3ccc(OCc4cccc(F)c4)c(Cl)c3)ncnc2cc1OCc1cn(CCCCC(=O)NO)nn1 | 18800 | 14 | 14500 | > 1000 | 3.8 | > 25000 | > 50000 | > 25000 | 2.6 | 1.5 | 16000 | > 50000 |  |  | 
C=CC(=O)Nc1cc2c(Nc3ccc(F)c(Cl)c3)ncnc2cc1OCc1cn(CCCCC(=O)NO)nn1 | 15000 | 1.8 | 2500 | 292 | 7.3 | > 25000 | > 50000 | > 25000 | 0.88 | 0.35 | 20000 | > 50000 |  |  | 
C=CC(=O)Nc1cc2c(Nc3ccc(OCc4cccc(F)c4)c(Cl)c3)ncnc2cc1OCc1cn(CCC(=O)NO)nn1 | 16300 | 16 | 21000 | > 1000 | 3.7 | > 25000 | > 50000 | > 25000 | 2.2 | 1.1 | 24800 | > 50000 |  |  | 
C=CC(=O)Nc1cc2c(Nc3cccc(Cl)c3F)ncnc2cc1OCc1cn(CCCCC(=O)NO)nn1 | 15600 | 17 | 4180 | 132 | 16 | > 25000 | > 50000 | > 25000 | 1.2 | 0.44 | > 50000 | > 50000 |  |  | 
COc1cc2ncnc(Nc3ccc(F)c(Cl)c3)c2cc1OCCCN1CCOCC1 |  |  |  |  |  |  |  |  |  |  |  |  | Active |  | 
O=C(CCCCCCC(=O)Nc1ccccc1)NO [VORINOSTAT] |  |  |  |  |  |  |  |  |  |  | 2130 |  |  | inactive | inactive
C=CC(=O)Nc1cc2c(Nc3cccc(Cl)c3F)ncnc2cc1OCc1cn(CCCC(=O)NO)nn1 | 16900 |  | 2800 | 34 | 8 | > 25000 | > 50000 | > 25000 |  |  | > 50000 | > 50000 |  |  | 
C=CC(=O)Nc1cc2c(Nc3cccc(Cl)c3F)ncnc2cc1OCc1cn(CCC(=O)NO)nn1 | 15000 | 8.3 | 6610 | 44 | 13 | > 25000 | > 50000 | > 25000 | 1.1 | 0.34 | > 50000 | > 50000 |  |  | 

Source: ChEMBL document CHEMBL4732162, “Design, synthesis and evaluation of novel ErbB/HDAC multitargeted inhibitors with selectivity in EGFR mutant cell lines” (Eur J Med Chem, 2021)
